Converted amounts (≈) assume the structure as drawn.
Assays:
[1] = tested on: Mycobacterium tuberculosis; assay: Antituberculosis activity against Mycobacterium tuberculosis H37Ra ATCC 25177 after 6 days using alamar blue dye by broth microdilution assay; assay type: functional; conditions: H37Ra ATCC 25177, 144 h
How it was run: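 Strain H37Ra in a colorimetric Alamar blue broth microdilution assay using duplicate two-fold serial dilutions of drug.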

[2] = tested on: Mycobacterium tuberculosis; assay: Antituberculosis activity against Mycobacterium tuberculosis H37Rv ATCC 27294 after 7 days using alamar blue assay; assay type: functional; conditions: 168 h
How it was run: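 Strain H37Rv growth measured over a 10-point dose-response curve. IC90, the concentration inhibiting bacterial growth by 90%, is extrapolated from the curve.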

[3] = tested on: Vero; assay: Cytotoxicity against african green monkey Vero cells after 72 hrs by celltiter-glo assay; assay type: cell-based; conditions: chlorocebus sabaeus
How it was run: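 Vero cells grown in culture with compound across a 10-point dose-response curve. CC50 is extrapolated as the concentration that inhibits cell growth by 50%. Each compound was assayed at least three times.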

[4] = molecular target: T1, Cell division protein FtsZ (Mycobacterium tuberculosis, UniProt P9WN95); assay: Inhibition of Mycobacterium tuberculosis FtsZ polymerization expressed in Escherichia coli by light scattering assay
T1 sequence (P9WN95 whole entry): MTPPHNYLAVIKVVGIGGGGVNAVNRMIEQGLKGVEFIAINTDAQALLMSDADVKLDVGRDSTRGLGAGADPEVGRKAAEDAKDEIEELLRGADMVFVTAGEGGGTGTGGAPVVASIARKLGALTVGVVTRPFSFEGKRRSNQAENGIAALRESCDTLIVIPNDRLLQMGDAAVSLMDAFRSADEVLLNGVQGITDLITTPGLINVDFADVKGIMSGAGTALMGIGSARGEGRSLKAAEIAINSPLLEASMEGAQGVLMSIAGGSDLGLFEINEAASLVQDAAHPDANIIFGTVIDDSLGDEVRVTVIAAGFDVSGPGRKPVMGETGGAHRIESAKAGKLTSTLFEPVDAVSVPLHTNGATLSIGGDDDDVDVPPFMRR
How it was run: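 Mtb FtsZ polymerization assay with each compound run at least three times. IC50 is the concentration that inhibits polymerization by 50%, reported as mean ± standard deviation.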

[5] = Inhibition of purified bovine tubulin polymerization by light scattering assay; parameters: species or system Bos taurus
How it was run: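 Tubulin polymerization assay. IC50 is the concentration that inhibits polymerization by 50%. Each compound was analyzed at least three times, reported as mean ± standard deviation.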

[6] = organism: Bos taurus; assay: Inhibition of purified bovine tubulin polymerization at 100 uM by light scattering assay
[7] = tested on: Mus musculus; assay: Toxicity in C57BL/6 mouse model assessed as lethality at 300 mg/kg administered via gavage; assay type: organism-based; parameters: dose 300 mg/kg; conditions: in vivo, po
How it was run: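 Acute maximum tolerated dose study in C57BL/6 mice. Escalating doses up to 300 mg/kg were given daily for 3 days by gavage in 0.5% methyl cellulose, and doses were scaled back if mortality or adverse effects appeared.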

[8] = tested on: Mus musculus; assay: Toxicity in C57BL/6 mouse model assessed as adverse event at 100 mg/kg administered via gavage; assay type: organism-based; parameters: dose 100 mg/kg; conditions: in vivo, po
How it was run: (§1)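 Acute maximum tolerated dose study in C57BL/6 mice. Escalating oral gavage doses up to 300 mg/kg were given daily for 3 days, formulated in 0.5% methyl cellulose. Dosage was scaled back if mortality or adverse effects were observed.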

[9] = tested on: Mus musculus; assay: Toxicity in C57BL/6 mouse model assessed as adverse event at 30 mg/kg administered via gavage; assay type: organism-based; parameters: dose 30 mg/kg; conditions: in vivo, po; how it was run: as §1
[10] = tested on: Mycobacterium tuberculosis; assay: Antitubercular activity against Mycobacterium tuberculosis infected in interferon-gamma-gene-disrupted C57BL/6 mouse model assessed as reduction in bacterial load in lung at 10 mg/kg, po administered daily; assay type: functional
How it was run: (§2)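 Interferon-γ gene-disrupted C57BL/6 (GKO) mice infected with M. tuberculosis. Compound given at 10 mg/kg in 0.5% methyl cellulose by daily gavage for 9 days. Read-out is the reduction in bacterial load (Log10 CFU) in lungs or spleen versus untreated controls, with significance judged by P value (0.05 threshold).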

[11] = tested on: Mycobacterium tuberculosis; assay: Antitubercular activity against Mycobacterium tuberculosis infected in interferon-gamma-gene-disrupted C57BL/6 mouse model assessed as reduction in bacterial load in spleen at 10 mg/kg, po administered daily; assay type: functional; how it was run: as §2
[12] = tested on: Mycobacterium tuberculosis; assay: Antitubercular activity against Mycobacterium tuberculosis infected in interferon-gamma-gene-disrupted C57BL/6 mouse model assessed as reduction in bacterial load in lung at 10 mg/kg, po administered daily measured after 9 days; assay type: functional; how it was run: as §2
[13] = tested on: Mycobacterium tuberculosis; assay: Antitubercular activity against Mycobacterium tuberculosis infected in interferon-gamma-gene-disrupted C57BL/6 mouse model assessed as reduction in bacterial load in spleen at 10 mg/kg, po administered daily measured after 9 days; assay type: functional; how it was run: as §2
[14] = molecular target: T2, Cell division protein FtsZ (Mycobacterium tuberculosis) (UniProt P9WN95); assay: Inhibition of Mycobacterium tuberculosis FtsZ polymerization expressed in Escherichia coli at 100 uM by light scattering assay
T2 sequence (whole entry): T1 sequence (P9WN95 whole entry)

In the case of CCOC(=O)Nc1cc(NC(C)CCCN(CC)CC)c2nc(C)c(C)nc2n1 (stereo not given), the MIC [1] is reported as over 290 µM, the IC90 [2] is reported as over 100 µM and the CC50 [3] is reported as over 40 µM. The IC50 [4] was over 100 µM and the IC50 [5] was over 100 µM.

With CCOC(=O)Nc1cc(NC(C)CCCN(CC)CC)c2nc(-c3ccccn3)c(-c3ccccn3)nc2n1 (stereo not given) the MIC [1] was 54 µM (≈ 28.5 µg/mL), the IC90 [2] was over 100 µM and the CC50 [3] was over 40 µM. The IC50 [4] was 45.7 µM and the IC50 [5] was over 100 µM.

Work on CCOC(=O)Nc1cc(NCCN(CC)CC)c2nc(-c3cccs3)c(-c3cccs3)nc2n1 yielded an MIC [1] of at most 7.9 µM, an IC90 [2] of 0.92 µM and a CC50 [3] of 6.3 µM. It also gave an IC50 [4] of 21 µM and an IC50 [5] of over 100 µM.

With CCN(CC)CCCC(C)Nc1cc(N)nc2nc(-c3ccco3)c(-c3ccco3)nc12 (stereo not given) the MIC [1] was 150 µM (≈ 65.2 µg/mL), the IC90 [2] was over 100 µM and the CC50 [3] was 14 µM. For the same compound, the IC50 [4] was 18.6 µM and the IC50 [5] was over 100 µM.

Work on CCOC(=O)Nc1cc(NCCCCN(CC)CC)c2nc(-c3ccccc3)c(-c3ccccc3)nc2n1 yielded an MIC [1] of 0.24 µM (≈ 0.123 µg/mL), an IC90 [2] of under 0.19 µM and a CC50 [3] of 1.8 µM. The IC50 [4] was 52 µM and the inhibition [6] was 40%.

CCOC(=O)Nc1cc(NC(C)CCCN(CC)CC)c2nc(CC)c(CC)nc2n1 (stereo not given) gave an MIC [1] of over 290 µM, an IC90 [2] of over 50 µM and a CC50 [3] of over 40 µM. The IC50 [4] was over 100 µM and the IC50 [5] was over 100 µM.

Work on CCOC(=O)Nc1nc(NC(C)CCCN(CC)CC)c2c(n1)SC(c1ccccc1)C(c1ccccc1)=N2 (stereo not given) yielded an MIC [1] of 49 µM (≈ 26.8 µg/mL), an IC90 [2] of 21.7 µM and a CC50 [3] of over 40 µM. For the same compound, the IC50 [4] was 46 µM and the IC50 [5] was over 100 µM.

For CCOC(=O)Nc1cc(NC(C)CCCN(CC)CC)c2nc(-c3ccccc3)c(-c3ccccc3)nc2n1 (stereo not given), the MIC [1] was 0.47 µM (≈ 0.248 µg/mL), the IC90 [2] was under 0.19 µM and the IC50 [4] was 34.2 µM. For the same compound, the IC50 [5] was over 100 µM, the Activity [7] was “Toxic” and the Activity [8] was “Toxic”. For the same compound, the Activity [9] was “Toxic”, the log10cfu [10] was 0.86 and the log10cfu [11] was 0.5.

In the case of CCOC(=O)Nc1cc(NCCCCN(CC)CC)c2nc(-c3ccco3)c(-c3ccco3)nc2n1, the MIC [1] is reported as 3.6 µM (≈ 1.77 µg/mL), the IC90 [2] is reported as over 100 µM and the CC50 [3] is reported as over 40 µM. For the same compound, the IC50 [4] was 16.4 µM and the IC50 [5] was 41 µM.

CCOC(=O)Nc1nc(NCCCCN(CC)CC)c2c(n1)SC(c1ccccc1)C(c1ccccc1)=N2 (stereo not given) showed an MIC [1] of 52 µM (≈ 27.7 µg/mL), an IC90 [2] of 18 µM and a CC50 [3] of over 40 µM. It also gave an IC50 [4] of 46.2 µM and an IC50 [5] of 69.7 µM.

In the case of CCN(CC)CCCC(C)Nc1cc(N)nc2nc(-c3cccs3)c(-c3cccs3)nc12 (stereo not given), the MIC [1] is reported as 17 µM (≈ 7.93 µg/mL), the IC90 [2] is reported as 4.1 µM and the CC50 [3] is reported as 5.9 µM. It also gave an IC50 [4] of 29.5 µM and an IC50 [5] of over 100 µM.

Work on CCOC(=O)Nc1cc(NCCN(CC)CC)c2nc(-c3ccco3)c(-c3ccco3)nc2n1 yielded an MIC [1] of 8.7 µM (≈ 4.04 µg/mL), an IC90 [2] of over 100 µM and a CC50 [3] of 5.5 µM. For the same compound, the IC50 [4] was 34.8 µM and the IC50 [5] was over 100 µM.

CCOC(=O)Nc1nc(NC(C)CCCN(CC)CC)c2nc(-c3ccccc3)c(-c3ccccc3)nc2n1 (stereo not given) gave an MIC [1] of 3.8 µM (≈ 2.01 µg/mL), an IC90 [2] of 1.9 µM and an IC50 [4] of 38.1 µM. It also gave an inhibition [6] of 24%.

Compound CCOC(=O)Nc1cc(NCCN(C)C)c2nc(-c3cccs3)c(-c3cccs3)nc2n1 has an MIC [1] of 1.1 µM (≈ 0.515 µg/mL), an IC90 [2] of under 0.19 µM and a CC50 [3] of 1.6 µM. For the same compound, the IC50 [4] was 27.3 µM and the IC50 [5] was over 100 µM.

With CCOC(=O)Nc1cc(NCCN(C)C)c2nc(-c3ccccc3)c(-c3ccccc3)nc2n1 the MIC [1] was at most 7.6 µM, the IC90 [2] was under 0.19 µM and the CC50 [3] was 0.7 µM. It also gave an IC50 [4] of 54.6 µM and an IC50 [5] of over 100 µM.

CCOC(=O)Nc1cc(NC(C)CCCN(CC)CC)c2nc(-c3cccs3)c(-c3cccs3)nc2n1 (stereo not given) showed an MIC [1] of 0.43 µM (≈ 0.232 µg/mL), an IC90 [2] of under 0.19 µM and a CC50 [3] of over 40 µM. For the same compound, the IC50 [4] was 34.3 µM, the IC50 [5] was over 100 µM and the log10cfu [12] was 0.51. For the same compound, the log10cfu [13] was 0.58.

CCOC(=O)Nc1cc(NCCCCN(CC)CC)c2nc(-c3cccs3)c(-c3cccs3)nc2n1 showed an MIC [1] of 0.23 µM (≈ 0.121 µg/mL), an IC90 [2] of over 100 µM and a CC50 [3] of over 40 µM. The inhibition [14] was 64% and the IC50 [5] was over 100 µM.

CCOC(=O)Nc1cc(NC(C)CCCN(CC)CC)c2nc(-c3ccco3)c(-c3ccco3)nc2n1 (stereo not given) showed an MIC [1] of 3.6 µM (≈ 1.82 µg/mL), an IC90 [2] of 7 µM and a CC50 [3] of over 40 µM. It also gave an IC50 [4] of 26.8 µM and an IC50 [5] of over 100 µM.

Compound CCOC(=O)Nc1cc(NCCN(C)C)c2nc(-c3ccco3)c(-c3ccco3)nc2n1 has an MIC [1] of at most 7 µM, an IC90 [2] of 29 µM and a CC50 [3] of 37 µM. It also gave an IC50 [4] of 34.1 µM and an IC50 [5] of over 100 µM.

For CCOC(=O)Nc1cc(NCCN(CC)CC)c2nc(-c3ccccc3)c(-c3ccccc3)nc2n1, the MIC [1] was 1.7 µM (≈ 0.824 µg/mL), the IC90 [2] was 0.38 µM and the CC50 [3] was 2.7 µM. It also gave an inhibition [14] of 59% and an IC50 [5] of over 100 µM.

Source: ChEMBL document CHEMBL1926535, “Novel pyridopyrazine and pyrimidothiazine derivatives as FtsZ inhibitors” (Bioorg Med Chem, 2011)
